Key:
U-937 [1] = experiment: Cytotoxicity against human U937 cells up to 50 uM; format: cell-based
Leishmania major [2] = experiment: Antileishmanial activity against promastigote form of Leishmania major JISH118 infected in human THP1 cells by Giemsa staining; format: functional, cell-based; details: JISH118, THP-1
Procedure, shortened: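 THP-1 cells grown in RPMI-1640 with 1% L-glutamine and 10% HIFBS, seeded at 5.0 x 10^4 macrophages/well and made adherent with PMA for 3 days at 37 °C, 5% CO2. Infected with stationary-stage L. major promastigotes (cultured at 26°C in Schneider's medium) at macrophage:parasite 1:5, held at 34 °C for 48 h. Extracellular parasites washed out, compounds added at various concentrations. Activity from % infected cells versus untreated after methanol fixation and Giemsa staining; triplicate.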

THP-1 = experiment: Cytotoxicity against human THP1 cells; format: cell-based
[3] = Selectivity index, ratio of IC50 for human THP1 cells to IC50 for promastigote form of Leishmania major JISH118 infected in human THP1 cells; format: toxicity, cell-based; details: read-out: Ratio IC50
Procedure, shortened: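 Selectivity index taken as the IC50 in THP-1 cells divided by the antileishmanial IC50 from infected THP-1 macrophages.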

U-937 [4] = experiment: Cytotoxicity against human U937 cells; format: cell-based
Leishmania major [5] = experiment: Potency index, ratio of pentamidine IC50 to test compound IC50 for promastigote form of Leishmania major JISH118 infected in human THP1 cells; format: functional

Row | Structure (SMILES) | Activity (U-937 [1]) | IC50 (Leishmania major [2]) [µM] | IC50 (THP-1) [µM] | selectivity ratio [3] | IC50 (U-937 [4]) [µM] | Ratio IC50 (Leishmania major [5])
1 | COc1ccccc1-c1nnc(-c2ccc(C(=O)N/N=C/c3ccccc3C)cc2)o1 | Non-Toxic | 34.1 | – | – | – | –
2 | COc1ccccc1-c1nnc(-c2ccc(C(=O)N/N=C/c3ccccc3F)cc2)o1 | Non-Toxic | 5.18 | 313 | 60.4 | – | –
3 | COc1ccccc1-c1nnc(-c2ccc(C(=O)N/N=C/c3ccc(C)cc3)cc2)o1 | Non-Toxic | 29.6 | – | – | – | –
4 | COc1ccccc1-c1nnc(-c2ccc(C(=O)N/N=C/c3cccc([N+](=O)[O-])c3)cc2)o1 | Non-Toxic | 74.2 | 119 | 1.6 | – | –
5 | COc1cccc(/C=N/NC(=O)c2ccc(-c3nnc(-c4ccccc4OC)o3)cc2)c1 | Non-Toxic | 78.6 | – | – | – | –
6 | COc1ccccc1-c1nnc(-c2ccc(C(=O)N/N=C/c3cc(O)c(O)cc3O)cc2)o1 | – | 0.98 | 5.4 | 5.5 | 7.46 | –
7 | COc1ccccc1-c1nnc(-c2ccc(C(=O)N/N=C/c3ccc(O)cc3O)cc2)o1 | Non-Toxic | 3.78 | 104 | 27.5 | – | –
8 | COc1ccc(/C=N/NC(=O)c2ccc(-c3nnc(-c4ccccc4OC)o3)cc2)cc1 | Non-Toxic | 74.2 | – | – | – | –
9 | COc1ccccc1-c1nnc(-c2ccc(C(=O)N/N=C/c3ccccn3)cc2)o1 | – | 9.06 | 67 | 7.4 | 68.6 | –
10 | COc1ccccc1-c1nnc(-c2ccc(C(=O)N/N=C/c3cccc(F)c3)cc2)o1 | Non-Toxic | 6.35 | 353 | 55.6 | – | –
11 | COc1ccccc1-c1nnc(-c2ccc(C(=O)N/N=C/c3cccnc3)cc2)o1 | Non-Toxic | 46.5 | 167 | 3.6 | – | –
12 | COc1ccc(O)c(/C=N/NC(=O)c2ccc(-c3nnc(-c4ccccc4OC)o3)cc2)c1 | Non-Toxic | 16.3 | 303 | 18.6 | – | –
13 | COc1ccccc1-c1nnc(-c2ccc(C(=O)N/N=C/c3ccncc3)cc2)o1 | Non-Toxic | 38.5 | 173 | 4.5 | – | –
14 | COc1ccccc1-c1nnc(-c2ccc(C(=O)N/N=C/c3ccccc3O)cc2)o1 | Non-Toxic | 4.14 | 207 | 50 | – | –
15 | COc1ccccc1-c1nnc(-c2ccc(C(=O)N/N=C/c3ccccc3Cl)cc2)o1 | Non-Toxic | 29.1 | – | – | – | –
16 | COc1ccccc1-c1nnc(-c2ccc(C(=O)N/N=C/c3cc(O)ccc3O)cc2)o1 | Non-Toxic | 4.46 | 100 | 22.4 | – | –

Row | Structure (SMILES) | Activity (U-937 [1]) | IC50 (Leishmania major [2]) [µM] | IC50 (THP-1) [µM] | selectivity ratio [3] | IC50 (U-937 [4]) [µM] | Ratio IC50 (Leishmania major [5])
17 | COc1ccccc1-c1nnc(-c2ccc(C(=O)N/N=C/c3cccc(O)c3)cc2)o1 | Non-Toxic | 18.1 | 398 | 22 | – | –
18 | COc1ccccc1-c1nnc(-c2ccc(C(=O)N/N=C/c3ccc(O)cc3)cc2)o1 | Non-Toxic | 7.45 | 261 | 35 | – | –
19 | COc1ccccc1-c1nnc(-c2ccc(C(=O)N/N=C/c3ccc(Cl)cc3Cl)cc2)o1 | – | 5.12 | 78.8 | 15.4 | 75.6 | –
20 | N=C(N)c1ccc(OCCCCCOc2ccc(C(=N)N)cc2)cc1 [PENTAMIDINE] | – | – | 7.7 | 1.1 | 6.02 | –
21 | COc1ccccc1-c1nnc(-c2ccc(C(=O)N/N=C/c3cccc(Cl)c3)cc2)o1 | Non-Toxic | 20.7 | – | – | – | –
22 | COc1ccccc1-c1nnc(-c2ccc(C(=O)N/N=C/c3ccccc3[N+](=O)[O-])cc2)o1 | Non-Toxic | 64.5 | 161 | 2.5 | – | –
23 | COc1ccccc1-c1nnc(-c2ccc(C(=O)N/N=C/c3cccc(C)c3)cc2)o1 | Non-Toxic | 40.2 | – | – | – | –
24 | COc1ccccc1-c1nnc(-c2ccc(C(=O)N/N=C/c3c(O)cc(O)cc3O)cc2)o1 | – | 4.78 | 12.4 | 2.6 | 15.2 | –
25 | COc1ccccc1-c1nnc(-c2ccc(C(=O)N/N=C/c3ccc([N+](=O)[O-])cc3)cc2)o1 | Non-Toxic | 56.5 | 203 | 3.6 | – | –
26 | COc1ccccc1-c1nnc(-c2ccc(C(=O)N/N=C/c3ccc(O)c(O)c3)cc2)o1 | Non-Toxic | 0.95 | 100 | 105 | – | 7
27 | COc1ccccc1-c1nnc(-c2ccc(C(=O)N/N=C/c3ccc(F)cc3)cc2)o1 | Non-Toxic | 14.2 | 427 | 30.1 | – | –
28 | COc1ccccc1-c1nnc(-c2ccc(C(=O)N/N=C/c3cccc(O)c3O)cc2)o1 | Non-Toxic | 1.4 | 102 | 72.6 | – | –
29 | COc1ccccc1-c1nnc(-c2ccc(C(=O)N/N=C/c3ccc(Cl)cc3)cc2)o1 | Non-Toxic | 34.1 | – | – | – | –
30 | COc1ccc(/C=N/NC(=O)c2ccc(-c3nnc(-c4ccccc4OC)o3)cc2)c(O)c1 | Non-Toxic | 6.6 | 308 | 46.6 | – | –
31 | COc1ccc(/C=N/NC(=O)c2ccc(-c3nnc(-c4ccccc4OC)o3)cc2)cc1O | Non-Toxic | 6.4 | 260 | 40.6 | – | –

Source: ChEMBL document CHEMBL4000205, “Synthesis and molecular modelling studies of phenyl linked oxadiazole-phenylhydrazone hybrids as potent antileishmanial agents” (Eur J Med Chem, 2017)
